ARNT TACC3 PPI: ARNT/TACC3 interaction disruption; Q9Y6A5; AlphaScreen His-ARNT PAS-B/GST-TACC3 binding, luminescence; TACC3 fragment carries E629A point mutation; inhibition, % at 9.99 µM; 0.66% of 390,000 active; AID 623870;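 active = mean inhibition of replicates at least 50% and at least half of replicates each reaching 50%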;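 note: 0% = complete ARNT plus TACC3 wells and 100% = ARNT alone without TACC3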
CAL PDZ FP-1: CAL PDZ (human) peptide binding inhibition. Q9HD26. purified CAL PDZ, TMR-peptide fluorescence polarization, 1 h. inhibition, % at 24.9 µM. 0.92% of 300,000 active. AID 602252;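 active = mean inhibition of at least 30% with at least half of replicates also reaching 30%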;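 note: 0% = DMSO neutral control and 100% = excess unlabeled competitor peptide PRC23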
CFTR F508del cor: CFTR F508del correction in bronchial cells. AID 720511. CFBE cells, YFP halide quenching; stimulated with forskolin plus potentiator P3; % fluorescence drop versus neutral controls. 0.36% of 350,000 active. activity (quench increase), % at 7.58 µM;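 active = mean added fluorescence quench of at least 8% versus neutral control, with both replicates also reaching 8%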;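 note: cells transiently co-express mutant CFTR-F508del with the halide-sensitive YFP; corrector assay measuring rescue of mutant channel to the surface after 24 h compound exposure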
miR122 inh: inhibitors of miR-122 in Huh7 cells; 0.3% of 340,000 active; activation (reporter increase), % at 12.5 µM; Huh7 miR-122 Renilla luciferase sensor, 48 h; neutral wells = 0, positive control = 100;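 active = mean replicate activation score at least 90 and every replicate individually at or above 90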;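 note: higher luciferase means less miR-122 activity so hits act as miR-122 inhibitors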
PGC1a acetyl inh: PGC1a acetylation modulation, inhibitor mode; inhibition, % at 15.6 µM; U2OS PGC1a acetylation, AlphaScreen anti-acetyl-lysine; with virally co-expressed GCN5 acetyltransferase; 0.17% of 350,000 active;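 active = every replicate shows inhibition of at least 40%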;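 note: 0% = neutral control wells and 100% = positive control wells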
CAL PDZ FP-2: inhibitors of human CAL PDZ peptide binding; purified CAL PDZ, TMR-peptide fluorescence polarization, 1 h; Q9HD26; 0.02% of 330,000 active; AID 504414; inhibition, % at 20 µM;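 active = highest replicate inhibition of at least 40%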;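 note: plate controls were DMSO neutral control wells for no effect and unlabeled competitor peptide control wells for full effect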
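material = purified tagged CAL PDZ domain construct (CerCALP) | compound dosing = 20 µM, one dose | times = 1 h at RT | measured by = fluorescence polarization from S- and P-plane intensities, G-factor corrected | read-out = inhibition from polarization loss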
* = called active by the depositor; . = not tested or not shown; + = active, no number; ! = not confirmed by another sample; [ ] = dose if it differs, or a comment. An excerpt weighted towards active compounds, which were near 1.7% of everything screened.

SMILES | ARNT TACC3 PPI | CAL PDZ FP-1 | CFTR F508del cor | miR122 inh | PGC1a acetyl inh | CAL PDZ FP-2
COCC(=O)N(C)C[C@@H]1Oc2cc(C3=CCCCC3)ccc2S(=O)(=O)N([C@H](C)CO)C[C@@H]1C | -2 | . | 0 | 1[16.7 µM] | -2 | .
Cc1ccc(S(=O)(=O)N2CCOCC2)cc1C(=O)Nc1nc(-c2ccccn2)cs1 | 75* | -4 | 3 | . | . | -1
Cc1ccccc1-n1c(-c2ccncc2)n[nH]c1=S | -8 | 0 | . | -1 | 18 | 0
O=C(Nc1nnc(C2=COCCO2)o1)c1ccc(Cl)cc1 | 52* | -4 | . | . | . | -2
C[C@@H]1CN([C@@H](C)CO)S(=O)(=O)c2ccc(C#CC3CCCCC3)cc2O[C@@H]1CN(C)Cc1cccnc1 | 0 | . | 5 | 10 | -12 | .
O=C(c1cccc(F)c1F)N1CCCC1 | -1 | . | . | 5 | -6 | 0
COCCNC(=S)N(CCO)Cc1cc2cc3c(cc2[nH]c1=O)OCO3 | -8 | 82* | 0 | . | 6 | .
Cc1ccc(NC(=O)CN2C(=O)S/C(=C\c3ccccn3)C2=O)cc1 | 12 | 85* | -1 | . | . | -1
COC(=O)c1ccc(N)cc1O | . | 0 | . | 6 | -5 | -2
C[C@@H]1CN([C@H](C)CO)C(=O)c2cccc(NC(=O)C3CCCCC3)c2O[C@@H]1CN(C)C(=O)Nc1ccccc1 | 0 | . | -1 | 8[16.7 µM] | 1 | .
CCC(=O)N1[C@H](CO)[C@@H](c2ccccc2)C12CN(C(=O)Nc1cccc(OC)c1)C2 | . | . | -2 | . | 4 | .
O=C(C[C@@H]1C=C[C@H](NC(=O)Nc2cc(F)ccc2F)[C@H](CO)O1)NCc1ccc2c(c1)OCO2 | 17 | . | -1 | . | 3 | .
N#Cc1ccc(CSc2nc(N)cc(N)n2)cc1 | -4 | 72* | 2 | 0 | -7 | -3
N#CCCN(C(=O)COC(=O)c1cc(=O)c2ccccc2o1)c1ccccc1 | -1 | . | 13* | -5 | -10 | 0
CC(=O)Nc1ccc(NS(=O)(=O)c2ccc3ccccc3c2)cc1 | 18 | -1 | . | 105* | -4 | -1
CCc1ccc2c(c1)CCCN2C(=O)c1ccccc1C(=O)O | 49* | 1 | . | 3 | -1 | 0
COCCN(C(=O)COC(=O)/C=C/c1ccc2ccccc2n1)c1c(N)n(Cc2ccccc2)c(=O)[nH]c1=O | -4 | 43* | -3 | -7 | . | -4
COC(=O)c1ccc(C(=O)Nc2nnc(-c3cccnc3)o2)cc1 | . | . | 6 | . | . | .
CC1=CC(C)(C)Nc2ccc(OC(=O)CN3C(=O)c4ccccc4C3=O)cc21 | -2 | -5 | . | . | . | 0
Cc1ccc(S(=O)(=O)N[C@@H]2CC[C@H](CCNC(=O)c3ccccc3F)O[C@H]2CO)cc1 | 3 | . | 2 | -3[16.7 µM] | -14 | .
COc1ccc(/C(N)=N/OC(=O)Cc2ccccc2[N+](=O)[O-])cc1 | 30 | -5 | . | . | . | -3
CC(C)(C)c1ccc(C(=O)NCCCn2ccnc2)cc1 | + | -4 | 0 | 1 | . | 1
CNC[C@H]1Oc2c(NC(=O)NC(C)C)cccc2C(=O)N([C@@H](C)CO)C[C@H]1C | 3 | . | 4 | -2[16.7 µM] | 5 | .
COc1ccc(NC(=O)Nc2ccc3c(c2)C(=O)N([C@@H](C)CO)C[C@H](C)[C@@H](CN(C)S(=O)(=O)c2ccc(C)cc2)OCCCC[C@@H](C)O3)cc1 | 0 | . | -3 | 1[16.7 µM] | 7 | .
C[C@@H]1CN([C@@H](C)CO)C(=O)c2cccc(NC(=O)Nc3ccccc3)c2O[C@H]1CN(C)Cc1ccc(C(=O)Nc2ccccc2N)cc1 | 3 | . | -4 | 21[16.7 µM] | -6 | .
SMILES | ARNT TACC3 PPI | CAL PDZ FP-1 | CFTR F508del cor | miR122 inh | PGC1a acetyl inh | CAL PDZ FP-2
Cc1[nH]c2ccccc2c1C(=O)/C=C/c1ccccc1 | 3 | 2 | . | 13 | 71* | -2
OCCC1CN(Cc2ccc3cc(Cl)ccc3n2)CCN1Cc1ccsc1 (stereo unspecified) | 11 | 72* | -1 | -3 | . | -1
O=C(CSc1nnc2c(n1)[nH]c1ccccc12)Nc1ccc(S(=O)(=O)Nc2ncccn2)cc1 | 49* | -10 | 0 | -3 | . | -6
C[C@H]1CCCCO[C@H](CN(C)C(=O)Nc2ccccc2)[C@@H](C)CN([C@@H](C)CO)C(=O)c2cc(NS(=O)(=O)c3ccc(F)cc3)ccc2O1 | -5 | . | 0 | 3[16.7 µM] | -1 | .
Cn1c(=O)c2sc3c(c2n(CC(=O)Nc2ccccc2)c1=O)COC(C)(C)C3 | 26 | 31* | -1 | -8 | -9 | -1
CCN=C1SC(C(=O)Nc2cc(Cl)cc(Cl)c2)CC(=O)N1CC (stereo unspecified) | + | . | -2 | -4 | -4 | 0
CCSC1=NC(C)(C)C=C(/C=C/c2ccc(Cl)cc2Cl)N1 | 45* | . | . | 3 | -5 | -1
CNC[C@H]1OCCCC[C@@H](C)Oc2ccc(NS(C)(=O)=O)cc2C(=O)N([C@@H](C)CO)C[C@@H]1C | -3 | . | -5 | 7[16.7 µM] | 14 | .
COCCOC(=O)N1C(=O)[C@@]2(c3cc(C#Cc4ccc(OC)cc4)ccc31)[C@H](C(=O)N1CCN(c3ncccn3)CC1)[C@H]1C(=O)O[C@H](c3ccccc3)[C@H](c3ccccc3)N1[C@@H]2c1ccc(OCCO)cc1 | 8 | . | -4 | . | 7 | .
O=C(CN1C(=O)S/C(=C\c2ccccn2)C1=O)Nc1ccccc1 | . | . | 1 | -4 | . | 0
CCOC(=O)c1sc2nc(C)nc(SCC(=O)NC3CCS(=O)(=O)C3)c2c1C (stereo unspecified) | -2 | 1 | -4 | . | . | -2
O=C1c2ccccc2C(=O)N1Cc1ccco1 | -3 | -2 | . | 0 | 6 | -1
Cc1cc(C(=O)COc2ccccc2Cl)c(C)n1-c1ccc2c(c1)OCO2 | -9 | 45* | 0 | . | . | -1
O=C(Cc1ccc(Br)cc1)OCC(=O)c1ccc[nH]1 | 31 | 44* | 0 | -5 | -2 | 0
COc1ccc(S(=O)(=O)N(C)C[C@@H]2Oc3ccc(NC(=O)c4ccncc4)cc3C(=O)N([C@@H](C)CO)C[C@@H]2C)cc1 | -4 | . | -2 | 27[16.7 µM] | -1 | .
Cc1[nH]n(-c2ccccc2)c(=O)c1/C=N/NC(=O)c1ccc(O)cc1O | 71* | 4 | . | 11 | 2 | 1
CCC(=O)Nc1ccc(S(=O)(=O)NCc2ccco2)cc1 | -9 | -1 | . | 3 | . | 144*

Screening results (PubChem BioAssay)
